Measured values published in ChEMBL document CHEMBL3425458, “Design, synthesis and antitumor activity of triterpenoid pyrazine derivatives from 23-hydroxybetulinic acid” (Eur J Med Chem, 2015).

What was measured:
B16 [1] = assay: Antiproliferative activity against mouse B16 cells assessed as growth inhibition after 72 hrs by MTT assay; type: functional, cell-based; settings: B16, 72 h
Summary of the method: (§1)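 IC50 is the concentration inhibiting 50% cell growth. Values are mean ± S.D. from three different experiments, each performed in triplicate.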

[2] = Antiproliferative activity against human HL60 cells assessed as growth inhibition after 72 hrs by MTT assay; type: functional, cell-based; settings: HL-60, 72 h
Summary of the method: (§2)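 Values are mean ± S.D. from three different experiments, each performed in triplicate.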

HeLa = assay: Antiproliferative activity against human HeLa cells assessed as growth inhibition after 72 hrs by MTT assay; type: functional, cell-based; summary of the method: as §1
[3] = Antiproliferative activity against human SF763 cells assessed as growth inhibition after 72 hrs by MTT assay; type: functional, cell-based; settings: SF763, 72 h; summary of the method: as §2
[4] = Antiproliferative activity against human Bel7402 cells assessed as growth inhibition after 72 hrs by MTT assay; type: functional, cell-based; settings: Bel-7402, 72 h; summary of the method: as §1
Mus musculus [5] = assay: Toxicity against mouse xenografted […] cells assessed as body weight at 30 mg/kg, ip administered after 7 days of tumor transplantation (reference value: 18.1 to 18.6 gms); type: organism-based; design: dose 30 mg/kg, route intraperitoneal; settings: in vivo, 168 h
Summary of the method: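 H22 liver cancer-bearing mice, 10 per group at start and end. Test article given ip at 30 mg/kg, with a vehicle group (0.5 mL/mouse, iv). Body weight was recorded at start and at end, alongside tumor weight.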

H22 = assay: In vivo antitumor activity […] cells xenografted in mouse assessed as tumor growth inhibitory ratio at 30 mg/kg, ip administered after 7 days of tumor transplantation measured at 25th day after tumor inoculation; type: functional; settings: 168 h, route intraperitoneal
Summary of the method: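 Mice bearing H22 liver cancer, 10 per group. Test article at 30 mg/kg ip. Vehicle 0.5 mL/mouse iv. Cyclophosphamide 30 mg/kg iv as positive control. Tumor weight recorded to give tumor inhibitory ratio.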

Mus musculus [6] = assay: Toxicity against mouse xenografted with mouse B16 cells assessed as body weight at 30 mg/kg, ip administered after 7 days of tumor transplantation (reference value: 18.2 to 18.3 gms); type: organism-based; design: dose 30 mg/kg, route intraperitoneal; settings: in vivo, 168 h
B16 [7] = assay: In vivo antitumor activity against mouse B16 cells xenografted in mouse assessed as tumor growth inhibitory ratio at 30 mg/kg, ip administered after 7 days of tumor transplantation measured at 25th day after tumor inoculation; type: functional; settings: 168 h, route intraperitoneal

SMILES	IC50 (B16 [1]) [µM]	IC50 [2] [µM]	IC50 (HeLa) [µM]	IC50 [3] [µM]	IC50 [4] [µM]	Activity (Mus musculus [5]) [g]	inhibition in vivo at 30 mg/kg (H22) [%]	Activity (Mus musculus [6]) [g]	inhibition in vivo at 30 mg/kg (B16 [7]) [%]
C=C(C)[C@@H]1CC[C@]2(C(=O)OCCO)CC[C@]3(C)[C@H](CC[C@@H]4[C@@]5(C)Cc6nccnc6[C@@](C)(COC(C)=O)[C@@H]5CC[C@]43C)[C@@H]12	12.1	22.2	17.5	13	15.7	–	–	–	–
C=C(C)[C@@H]1CC[C@]2(C(=O)OCc3ccccc3)CC[C@]3(C)[C@H](CC[C@@H]4[C@@]5(C)Cc6nccnc6[C@@](C)(CO)[C@@H]5CC[C@]43C)[C@@H]12	8.56	18.9	12.8	9.54	10.1	–	–	–	–
COc1cccc2c1C(=O)c1c(O)c3c(c(O)c1C2=O)C[C@@](O)(C(=O)CO)C[C@@H]3O[C@H]1C[C@H](N)[C@H](O)[C@H](C)O1 [DOXORUBICIN]	–	–	–	–	0.22	–	–	–	–
C=C(C)[C@@H]1CC[C@]2(C(=O)O)CC[C@]3(C)[C@H](CC[C@@H]4[C@@]5(C)Cc6nccnc6[C@@](C)(COC(C)=O)[C@@H]5CC[C@]43C)[C@@H]12	9.9	20.4	14.6	11.1	16.8	–	–	–	–
C=C(C)[C@@H]1CC[C@]2(C(=O)OCc3ccc(-c4ccccc4C#N)cc3)CC[C@]3(C)[C@H](CC[C@@H]4[C@@]5(C)Cc6nccnc6[C@@](C)(CO)[C@@H]5CC[C@]43C)[C@@H]12	7.15	11.7	9.32	5.63	9.37	–	–	–	–
C=C(C)[C@@H]1CC[C@]2(C(=O)OCC)CC[C@]3(C)[C@H](CC[C@@H]4[C@@]5(C)Cc6nccnc6[C@@](C)(CO)[C@@H]5CC[C@]43C)[C@@H]12	9.97	22.5	15.1	10	14.8	–	–	–	–
C=C(C)[C@@H]1CC[C@]2(C(=O)OCCO)CC[C@]3(C)[C@H](CC[C@@H]4[C@@]5(C)Cc6nccnc6[C@@](C)(CO)[C@@H]5CC[C@]43C)[C@@H]12	13.1	23.6	20.7	13.5	17.4	–	–	–	–
O=P1(N(CCCl)CCCl)NCCCO1 (centres undefined) [CYCLOPHOSPHAMIDE ANHYDROUS]	–	–	–	–	–	25.7	53.7	–	–
C=C(C)[C@@H]1CC[C@]2(C(=O)O)CC[C@]3(C)[C@H](CC[C@@H]4[C@@]5(C)CC[C@H](O)[C@@](C)(CO)[C@@H]5CC[C@]43C)[C@@H]12	–	–	–	–	–	26.1	27.8	26.7	32.4
C=C(C)[C@@H]1CC[C@]2(C(=O)O[C@@H]3O[C@H](CO)[C@@H](O)[C@H](O)[C@H]3O)CC[C@]3(C)[C@H](CC[C@@H]4[C@@]5(C)Cc6nccnc6[C@@](C)(CO)[C@@H]5CC[C@]43C)[C@@H]12	12.8	21.1	15.9	11	17.7	–	–	–	–
C=C(C)[C@@H]1CC[C@]2(C(=O)NCC(=O)OC)CC[C@]3(C)[C@H](CC[C@@H]4[C@@]5(C)Cc6nccnc6[C@@](C)(COC(C)=O)[C@@H]5CC[C@]43C)[C@@H]12	8.08	14.7	10.9	9.26	11.1	–	–	–	–
C=C(C)[C@@H]1CC[C@]2(C(=O)OCC(=O)O)CC[C@]3(C)[C@H](CC[C@@H]4[C@@]5(C)Cc6nccnc6[C@@](C)(CO)[C@@H]5CC[C@]43C)[C@@H]12	9.41	19.5	10.1	8.86	13.1	–	–	–	–
C=C(C)[C@@H]1CC[C@]2(C(=O)O)CC[C@]3(C)[C@H](CC[C@@H]4[C@@]5(C)Cc6nccnc6[C@@](C)(CO)[C@@H]5CC[C@]43C)[C@@H]12	14.9	24.1	19.6	15.4	19.1	–	–	–	–
C=C(C)[C@@H]1CC[C@]2(C(=O)Oc3ccc(C#N)cc3)CC[C@]3(C)[C@H](CC[C@@H]4[C@@]5(C)Cc6nccnc6[C@@](C)(COC(C)=O)[C@@H]5CC[C@]43C)[C@@H]12	6.02	10.2	7.91	5.77	8.09	–	–	–	–
C=CCOC(=O)[C@]12CC[C@@H](C(=C)C)[C@@H]1[C@H]1CC[C@@H]3[C@@]4(C)Cc5nccnc5[C@@](C)(CO)[C@@H]4CC[C@@]3(C)[C@]1(C)CC2	8.98	19.1	11	8.62	11.9	–	–	–	–
O=c1[nH]cc(F)c(=O)[nH]1 [FLUOROURACIL]	–	–	–	–	–	–	–	26.2	70.3
C=C(C)[C@@H]1CC[C@]2(C(=O)OCC(=O)OCC)CC[C@]3(C)[C@H](CC[C@@H]4[C@@]5(C)Cc6nccnc6[C@@](C)(CO)[C@@H]5CC[C@]43C)[C@@H]12	11.3	23.6	17	13.1	17	–	–	–	–
